According to ChEMBL document CHEMBL1255376, “Comparative surveillance study of telavancin activity against recently collected gram-positive clinical isolates from across the United States” (2008):
Converted amounts (≈) assume the structure as drawn.

Tests used:
[1] = system: Staphylococcus; assay: Antibacterial activity against methicillin-susceptible coagulase-negative unspeciated Staphylococcus clinical isolate by broth microdilution method; type: functional
How it was run: (§1)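 MICs by CLSI broth microdilution in frozen trays pre-loaded with serial dilutions of each agent. Quality-control strains run in parallel: E. faecalis ATCC 29212 and ATCC 51299, S. aureus ATCC 29213, S. pneumoniae ATCC 49619. Comparator susceptibility categories follow CLSI breakpoints. Methicillin resistance in staphylococci assigned from the oxacillin MIC.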

[2] = system: Enterococcus faecium; assay: Antibacterial activity against linezolid/daptomycin-nonsusceptible vancomycin-susceptible Enterococcus faecium clinical isolate by broth microdilution method; type: functional; how it was run: as §1
[3] = system: Staphylococcus; assay: Antibacterial activity against methicillin-resistant coagulase-negative unspeciated Staphylococcus clinical isolate by broth microdilution method; type: functional; how it was run: as §1
[4] = system: Streptococcus pneumoniae; assay: Antibacterial activity against penicillin susceptible Streptococcus pneumoniae clinical isolate by broth microdilution method; type: functional; how it was run: as §1
[5] = system: Enterococcus faecalis; assay: Antibacterial activity against linezolid/daptomycin-nonsusceptible vancomycin-susceptible Enterococcus faecalis clinical isolate by broth microdilution method; type: functional; how it was run: as §1
[6] = system: Staphylococcus aureus; assay: Antibacterial activity against daptomycin-nonsusceptible Staphylococcus aureus isolate 1176127 by broth microdilution method; type: functional; how it was run: as §1
[7] = system: Staphylococcus hominis; assay: Antibacterial activity against methicillin-susceptible coagulase-negative Staphylococcus hominis clinical isolate by broth microdilution method; type: functional; how it was run: as §1
[8] = system: Staphylococcus epidermidis; assay: Antibacterial activity against methicillin-resistant coagulase-negative Staphylococcus epidermidis clinical isolate by broth microdilution method; type: functional; how it was run: as §1
[9] = system: Mammaliicoccus sciuri; assay: Antibacterial activity against methicillin-resistant coagulase-negative Staphylococcus sciuri clinical isolate by broth microdilution method; type: functional; how it was run: as §1
[10] = system: Staphylococcus xylosus; assay: Antibacterial activity against methicillin-resistant coagulase-negative Staphylococcus xylosus clinical isolate by broth microdilution method; type: functional; how it was run: as §1
[11] = system: Enterococcus faecium; assay: Antibacterial activity against linezolid/daptomycin-nonsusceptible vancomycin-resistant Enterococcus faecium clinical isolate by broth microdilution method; type: functional; how it was run: as §1
[12] = system: Staphylococcus aureus; assay: Antibacterial activity against daptomycin-nonsusceptible Staphylococcus aureus isolate 1285404 by broth microdilution method
[13] = system: Staphylococcus aureus; assay: Antibacterial activity against vancomycin-intermediate methicillin-resistant Staphylococcus aureus NRS1 by broth microdilution method; type: functional
How it was run: (§2)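 VISA and VRSA strains from the NARSA repository were tested separately from the surveillance isolates. MICs by CLSI broth microdilution in frozen trays with serial dilutions. Quality-control strains run in parallel. Susceptibility categories follow CLSI breakpoints, and methicillin resistance was assigned from the oxacillin MIC.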

[14] = system: Staphylococcus hominis; assay: Antibacterial activity against methicillin-resistant coagulase-negative Staphylococcus hominis clinical isolate by broth microdilution method; type: functional; how it was run: as §1
[15] = system: Staphylococcus aureus; assay: Antibacterial activity against vancomycin-intermediate methicillin-resistant Staphylococcus aureus NRS118 by broth microdilution method; type: functional; how it was run: as §2
[16] = system: Enterococcus faecalis; assay: Antibacterial activity against vancomycin- and teichoplanin-nonsusceptible Enterococcus faecalis clinical isolate by broth microdilution method; type: functional; how it was run: as §1
[17] = system: Enterococcus; assay: Antibacterial activity against vancomycin-susceptible Enterococcus; type: functional
How it was run: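 MIC by CLSI broth microdilution in frozen microtiter trays holding serial dilutions of each agent, prepared from standard laboratory powders. E. faecalis ATCC 29212 and ATCC 51299, S. aureus ATCC 29213 and S. pneumoniae ATCC 49619 run in parallel as quality-control strains. Comparator susceptibility interpreted with CLSI breakpoints.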

[18] = system: Staphylococcus aureus; assay: Antibacterial activity against methicillin-resistant Staphylococcus aureus; type: functional
[19] = system: Staphylococcus aureus; assay: Antibacterial activity against daptomycin-nonsusceptible Staphylococcus aureus isolate 1171055 by broth microdilution method; type: functional; how it was run: as §1
[20] = system: Staphylococcus aureus; assay: Antibacterial activity against daptomycin-nonsusceptible Staphylococcus aureus isolate 1171063 by broth microdilution method; type: functional; how it was run: as §1
[21] = system: Staphylococcus aureus; assay: Antibacterial activity against vancomycin-, methicillin-resistant Staphylococcus aureus VRS1 by broth microdilution method; type: functional; how it was run: as §2
[22] = system: Staphylococcus aureus; assay: Antibacterial activity against vancomycin-intermediate methicillin-resistant Staphylococcus aureus NRS74 by broth microdilution method; type: functional; how it was run: as §2
[23] = system: Staphylococcus aureus; assay: Antibacterial activity against vancomycin-intermediate methicillin-resistant Staphylococcus aureus NRS12 by broth microdilution method; type: functional; how it was run: as §2
[24] = system: Staphylococcus aureus; assay: Antibacterial activity against vancomycin-, methicillin-resistant Staphylococcus aureus VRS2 by broth microdilution method; type: functional; how it was run: as §2
[25] = system: Staphylococcus cohnii; assay: Antibacterial activity against methicillin-resistant coagulase-negative Staphylococcus cohnii clinical isolate by broth microdilution method; type: functional; how it was run: as §1
[26] = system: Staphylococcus aureus; assay: Antibacterial activity against vancomycin-intermediate methicillin-susceptible Staphylococcus aureus NRS56 by broth microdilution method; type: functional; how it was run: as §2
[27] = system: Streptococcus pneumoniae; assay: Antibacterial activity against penicillin resistant Streptococcus pneumoniae clinical isolate by broth microdilution method; type: functional; how it was run: as §1

CCCCCCCCCCNCCN[C@@]1(C)C[C@H](O[C@H]2[C@H](Oc3c4cc5cc3Oc3ccc(cc3Cl)[C@@H](O)[C@@H](NC(=O)[C@@H](CC(C)C)NC)C(=O)N[C@@H](CC(N)=O)C(=O)N[C@H]5C(=O)N[C@H]3C(=O)N[C@H](C(=O)N[C@H](C(=O)O)c5cc(O)c(CNCP(=O)(O)O)c(O)c5-c5cc3ccc5O)[C@H](O)c3ccc(c(Cl)c3)O4)O[C@H](CO)[C@@H](O)[C@@H]2O)O[C@@H](C)[C@H]1O [TELAVANCIN]
MIC50 [1]: 0.25 µg/mL (≈ 0.142 µM) | MIC90 [1]: 0.5 µg/mL (≈ 0.285 µM) | MIC [2]: 0.06 µg/mL (≈ 0.0342 µM) | MIC50 [3]: 0.25 µg/mL (≈ 0.142 µM) | MIC90 [3]: 0.5 µg/mL (≈ 0.285 µM) | MIC50 [4]: 0.015 µg/mL (≈ 0.00854 µM) | MIC90 [4]: 0.03 µg/mL (≈ 0.0171 µM) | MIC [5]: 1 µg/mL (≈ 0.57 µM) | MIC [6]: 0.5 µg/mL (≈ 0.285 µM) | MIC50 [7]: 0.25 µg/mL (≈ 0.142 µM) | MIC90 [7]: 0.5 µg/mL (≈ 0.285 µM) | MIC50 [8]: 0.25 µg/mL (≈ 0.142 µM) | MIC90 [8]: 0.5 µg/mL (≈ 0.285 µM) | MIC50 [9]: 0.25 µg/mL (≈ 0.142 µM) | MIC90 [9]: 0.5 µg/mL (≈ 0.285 µM) | MIC50 [10]: 0.25 µg/mL (≈ 0.142 µM) | MIC90 [10]: 0.5 µg/mL (≈ 0.285 µM) | MIC [11]: 2 µg/mL (≈ 1.14 µM) | MIC [12]: 0.25 µg/mL (≈ 0.142 µM) | MIC [13]: 0.5 µg/mL (≈ 0.285 µM) | MIC50 [14]: 0.25 µg/mL (≈ 0.142 µM) | MIC90 [14]: 0.5 µg/mL (≈ 0.285 µM) | MIC [15]: 0.5 µg/mL (≈ 0.285 µM) | MIC50 [16]: 8 µg/mL (≈ 4.56 µM) | MIC90 [16]: 16 µg/mL (≈ 9.11 µM) | MIC90 [17]: 1 µg/mL (≈ 0.57 µM) | MIC50 [18]: 0.14 µM (≈ 0.246 µg/mL) | MIC [19]: 0.5 µg/mL (≈ 0.285 µM) | MIC [20]: 0.5 µg/mL (≈ 0.285 µM) | MIC [21]: 4 µg/mL (≈ 2.28 µM) | MIC [22]: 1 µg/mL (≈ 0.57 µM) | MIC [23]: 0.5 µg/mL (≈ 0.285 µM) | MIC [24]: 1 µg/mL (≈ 0.57 µM) | MIC50 [25]: 0.25 µg/mL (≈ 0.142 µM) | MIC90 [25]: 0.5 µg/mL (≈ 0.285 µM) | MIC [26]: 1 µg/mL (≈ 0.57 µM) | MIC50 [27]: 0.015 µg/mL (≈ 0.00854 µM) | MIC90 [27]: 0.015 µg/mL (≈ 0.00854 µM)

CN[C@H](CC(C)C)C(=O)N[C@H]1C(=O)N[C@@H](CC(N)=O)C(=O)N[C@H]2C(=O)N[C@H]3C(=O)N[C@H](C(=O)N[C@H](C(=O)O)c4cc(O)cc(O)c4-c4cc3ccc4O)[C@H](O)c3ccc(c(Cl)c3)Oc3cc2cc(c3O[C@@H]2O[C@H](CO)[C@@H](O)[C@H](O)[C@H]2O[C@H]2C[C@](C)(N)[C@H](O)[C@H](C)O2)Oc2ccc(cc2Cl)[C@H]1O [VANCOMYCIN]
MIC50 [1]: 1 µg/mL (≈ 0.69 µM) | MIC90 [1]: 2 µg/mL (≈ 1.38 µM) | MIC50 [3]: 2 µg/mL (≈ 1.38 µM) | MIC90 [3]: 2 µg/mL (≈ 1.38 µM) | MIC50 [4]: 0.25 µg/mL (≈ 0.173 µM) | MIC90 [4]: 0.5 µg/mL (≈ 0.345 µM) | MIC50 [7]: 1 µg/mL (≈ 0.69 µM) | MIC90 [7]: 2 µg/mL (≈ 1.38 µM) | MIC50 [8]: 2 µg/mL (≈ 1.38 µM) | MIC90 [8]: 2 µg/mL (≈ 1.38 µM) | MIC50 [9]: 2 µg/mL (≈ 1.38 µM) | MIC90 [9]: 2 µg/mL (≈ 1.38 µM) | MIC50 [10]: 2 µg/mL (≈ 1.38 µM) | MIC90 [10]: 2 µg/mL (≈ 1.38 µM) | MIC50 [14]: 2 µg/mL (≈ 1.38 µM) | MIC90 [14]: 2 µg/mL (≈ 1.38 µM) | MIC50 [16]: 512 µg/mL (≈ 353 µM) | MIC90 [16]: > 512 µg/mL | MIC50 [18]: 0.69 µM (≈ 1 µg/mL) | MIC [21]: > 32 µg/mL | MIC [24]: 32 µg/mL (≈ 22.1 µM) | MIC50 [25]: 2 µg/mL (≈ 1.38 µM) | MIC90 [25]: 2 µg/mL (≈ 1.38 µM) | MIC [27]: 0.25 µg/mL (≈ 0.173 µM) | MIC50 [27]: 0.25 µg/mL (≈ 0.173 µM) | MIC90 [27]: 0.5 µg/mL (≈ 0.345 µM)
